ChEMBL document CHEMBL3856209, “Novel pyrazolopyridine derivatives as potential angiogenesis inhibitors: Synthesis, biological evaluation and transcriptome-based mechanistic analysis” (Eur J Med Chem, 2016)
Calls of active or inactive are those of the source. The calls are words filed in the database; no cut-off is given here.

How the values were obtained:
[1] = tested on: HUVEC; test: Effect on KIFC1 gene expression in serum-starved HUVEC after 24 hrs by microarray analysis relative to control; format: functional, Homo sapiens
Summary of the method: (§1)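 Serum-starved confluent HUVEC (pooled from 3–5 donors, passage ≤4) were treated with 2 μM compound or vehicle in 2.5% FBS for 6 h or 24 h, and total RNA was isolated. Hybridization was on Illumina Human-HT12. Data were processed with bgAdjust, vst and rsn normalization. Changes versus DMSO were called by moderated paired t-test at p < 0.05 and |log2 fold change| > 0.5.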

[2] = tested on: HUVEC; test: Effect on RNVU1-7 gene expression in serum-starved HUVEC after 24 hrs by microarray analysis relative to control; format: functional, Homo sapiens
Summary of the method: (§2)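 Confluent serum-starved HUVEC (primary, pooled from 3–5 donors, passage ≤4) treated with 2 μM compound or DMSO vehicle in 2.5% FBS for 6 h or 24 h. Total RNA hybridized to Illumina Human-HT12 arrays, background-corrected, vst-transformed and rsn-normalized. Differential expression versus DMSO by moderated paired t-test (p < 0.05, |log2 fold change| > 0.5).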

[3] = tested on: HUVEC; test: Effect on PTTG1 gene expression in serum-starved HUVEC after 24 hrs by microarray analysis relative to control; format: functional, Homo sapiens; summary of the method: as §2
[4] = tested on: HUVEC; test: Effect on KIFC1 gene expression in serum-starved HUVEC after 6 hrs by microarray analysis relative to control; format: functional, Homo sapiens; summary of the method: as §1
[5] = molecular target: Vascular endothelial growth factor receptor 2 (Homo sapiens) (UniProt P35968); test: Inhibition of VEGF-165-induced VEGFR2 autophosphorylation in serum-starved HUVEC assessed as decrease in AKT phosphorylation at 2 uM preincubated for 2 hrs followed by VEGF-165 induction measured after 5 mins by Western blot analysis; format: cell-based
Summary of the method: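 Serum-starved HUVEC were given 2 µM compound or vehicle for 2 h, then VEGF-165 (50 ng/mL) or PBS for 5 min. Lysates with equal protein were run on SDS-PAGE and immunoblotted for phospho-VEGFR2 (Tyr951, 996, 1056, 1175), p-AKT Ser473, p-ERK1/2 and the total proteins. Detection was by ECL with densitometry. Phospho signals were normalized to total protein, n = 3.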

[6] = tested on: HUVEC; test: Effect on RNVU1-18 gene expression in serum-starved HUVEC after 24 hrs by microarray analysis relative to control; format: functional, Homo sapiens; summary of the method: as §2
[7] = tested on: HUVEC; test: Effect on PTTG1 gene expression in serum-starved HUVEC after 6 hrs by microarray analysis relative to control; format: functional, Homo sapiens; summary of the method: as §1
[8] = tested on: HUVEC; test: Effect on CALD1 gene expression in serum-starved HUVEC after 6 hrs by microarray analysis relative to control; format: functional, Homo sapiens
Summary of the method: (§3)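 Serum-starved confluent HUVEC treated with 2 μM compound or DMSO in 2.5% FBS for 6 h or 24 h; RNA hybridized to Illumina Human-HT12 arrays. Data background-corrected, vst-transformed and rsn-normalized. Differential probes called by moderated paired t-test (limma) at p < 0.05 and log2 fold change >|0.5| vs DMSO.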

[9] = tested on: HUVEC; test: Effect on CCNB2 gene expression in serum-starved HUVEC after 24 hrs by microarray analysis relative to control; format: functional, Homo sapiens; summary of the method: as §3
[10] = tested on: HUVEC; test: Effect on KIF22 gene expression in serum-starved HUVEC after 6 hrs by microarray analysis relative to control; format: functional, Homo sapiens; summary of the method: as §1
[11] = tested on: HUVEC; test: Effect on PTTG3P gene expression in serum-starved HUVEC after 6 hrs by microarray analysis relative to control; format: functional, Homo sapiens; summary of the method: as §2
[12] = tested on: HUVEC; test: Effect on ZWINT gene expression in serum-starved HUVEC after 6 hrs by microarray analysis relative to control; format: functional, Homo sapiens; summary of the method: as §1
[13] = tested on: HUVEC; test: Effect on SPC24 gene expression in serum-starved HUVEC after 24 hrs by microarray analysis relative to control; format: functional, Homo sapiens; summary of the method: as §2
[14] = tested on: HUVEC; test: Effect on ASPM gene expression in serum-starved HUVEC after 24 hrs by microarray analysis relative to control; format: functional, Homo sapiens; summary of the method: as §3
[15] = tested on: HUVEC (Homo sapiens); test: Antiproliferative activity against human HUVEC cells assessed as decrease in VEGF-165-induced cell growth at 0.5 to 2 uM after 24 to 48 hrs by MTT assay
[16] = tested on: HUVEC; test: Effect on CCNB2 gene expression in serum-starved HUVEC after 6 hrs by microarray analysis relative to control; format: functional, Homo sapiens; summary of the method: as §3
[17] = tested on: HUVEC; test: Effect on MMP1 gene expression in serum-starved HUVEC after 24 hrs by microarray analysis relative to control; format: functional, Homo sapiens; summary of the method: as §1
[18] = tested on: HUVEC; test: Effect on CALD1 gene expression in serum-starved HUVEC after 24 hrs by microarray analysis relative to control; format: functional, Homo sapiens; summary of the method: as §3
[19] = tested on: HUVEC; test: Effect on UBE2C gene expression in serum-starved HUVEC after 6 hrs by microarray analysis relative to control; format: functional, Homo sapiens; summary of the method: as §2
[20] = tested on: HUVEC; test: Effect on DLGAP5 gene expression in serum-starved HUVEC after 24 hrs by microarray analysis relative to control; format: functional, Homo sapiens
Summary of the method: (§4)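 Confluent, serum-starved HUVEC (pooled from 3–5 donors, passage ≤4) treated with 2 μM compound or vehicle with 2.5% FBS for 6 h or 24 h. Total RNA hybridized to Illumina Human-HT12 arrays. Data were background-corrected, vst-transformed and rsn-normalized. Hits called by moderated paired t-test versus DMSO-treated cells, p < 0.05 and log2 fold change >|0.5|.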

[21] = tested on: HUVEC; test: Effect on RNVU1-7 gene expression in serum-starved HUVEC after 6 hrs by microarray analysis relative to control; format: functional, Homo sapiens; summary of the method: as §2
[22] = tested on: HUVEC; test: Effect on PTTG3P gene expression in serum-starved HUVEC after 24 hrs by microarray analysis relative to control; format: functional, Homo sapiens; summary of the method: as §1
[23] = tested on: HUVEC; test: Effect on CENPA gene expression in serum-starved HUVEC after 24 hrs by microarray analysis relative to control; format: functional, Homo sapiens; summary of the method: as §3
[24] = tested on: HUVEC; test: Effect on UBE2C gene expression in serum-starved HUVEC after 24 hrs by microarray analysis relative to control; format: functional, Homo sapiens; summary of the method: as §2
[25] = tested on: HUVEC; test: Effect on CDC20 gene expression in serum-starved HUVEC after 24 hrs by microarray analysis relative to control; format: functional, Homo sapiens; summary of the method: as §3
[26] = tested on: Lewis lung carcinoma; test: Antitumor activity against mouse LLC cells allografted in C57BL/6 mouse assessed as tumor growth inhibition at 0.2 mg/kg, ip administered thrice a week for 2 weeks starting 24 hrs before tumor implantation measured every other day of compound dosing by electronic caliper-based method; format: functional, organism-based
Summary of the method: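 Male 6–8 week C57BL/6 mice (groups of 5–6) inoculated sc in the right flank with 5×10^5 LLC cells. Compound (0.2 mg/kg) or DMSO vehicle given ip thrice weekly for 2 weeks, starting 24 h before implantation. Tumors measured by caliper every other day. At end-point, anti-CD31 IHC (1:100) of tumor sections, with immunoreactive cells counted in six high-power fields.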

[27] = tested on: HUVEC; test: Effect on RNVU1-18 gene expression in serum-starved HUVEC after 6 hrs by microarray analysis relative to control; format: functional, Homo sapiens; summary of the method: as §1
[28] = tested on: HUVEC; test: Effect on RNA28S5 gene expression in serum-starved HUVEC after 24 hrs by microarray analysis relative to control; format: functional, Homo sapiens; summary of the method: as §1
[29] = tested on: HUVEC; test: Effect on GNG12 gene expression in serum-starved HUVEC after 6 hrs by microarray analysis relative to control; format: functional, Homo sapiens; summary of the method: as §4
[30] = tested on: HUVEC; test: Effect on DLC1 gene expression in serum-starved HUVEC after 6 hrs by microarray analysis relative to control; format: functional, Homo sapiens; summary of the method: as §4
[31] = tested on: HUVEC; test: Effect on MSMP gene expression in serum-starved HUVEC after 6 hrs by microarray analysis relative to control; format: functional, Homo sapiens; summary of the method: as §1
[32] = tested on: HUVEC; test: Effect on MSMP gene expression in serum-starved HUVEC after 24 hrs by microarray analysis relative to control; format: functional, Homo sapiens; summary of the method: as §1

Vascular endothelial growth factor receptor 2 (Homo sapiens), sequence (P35968 whole entry): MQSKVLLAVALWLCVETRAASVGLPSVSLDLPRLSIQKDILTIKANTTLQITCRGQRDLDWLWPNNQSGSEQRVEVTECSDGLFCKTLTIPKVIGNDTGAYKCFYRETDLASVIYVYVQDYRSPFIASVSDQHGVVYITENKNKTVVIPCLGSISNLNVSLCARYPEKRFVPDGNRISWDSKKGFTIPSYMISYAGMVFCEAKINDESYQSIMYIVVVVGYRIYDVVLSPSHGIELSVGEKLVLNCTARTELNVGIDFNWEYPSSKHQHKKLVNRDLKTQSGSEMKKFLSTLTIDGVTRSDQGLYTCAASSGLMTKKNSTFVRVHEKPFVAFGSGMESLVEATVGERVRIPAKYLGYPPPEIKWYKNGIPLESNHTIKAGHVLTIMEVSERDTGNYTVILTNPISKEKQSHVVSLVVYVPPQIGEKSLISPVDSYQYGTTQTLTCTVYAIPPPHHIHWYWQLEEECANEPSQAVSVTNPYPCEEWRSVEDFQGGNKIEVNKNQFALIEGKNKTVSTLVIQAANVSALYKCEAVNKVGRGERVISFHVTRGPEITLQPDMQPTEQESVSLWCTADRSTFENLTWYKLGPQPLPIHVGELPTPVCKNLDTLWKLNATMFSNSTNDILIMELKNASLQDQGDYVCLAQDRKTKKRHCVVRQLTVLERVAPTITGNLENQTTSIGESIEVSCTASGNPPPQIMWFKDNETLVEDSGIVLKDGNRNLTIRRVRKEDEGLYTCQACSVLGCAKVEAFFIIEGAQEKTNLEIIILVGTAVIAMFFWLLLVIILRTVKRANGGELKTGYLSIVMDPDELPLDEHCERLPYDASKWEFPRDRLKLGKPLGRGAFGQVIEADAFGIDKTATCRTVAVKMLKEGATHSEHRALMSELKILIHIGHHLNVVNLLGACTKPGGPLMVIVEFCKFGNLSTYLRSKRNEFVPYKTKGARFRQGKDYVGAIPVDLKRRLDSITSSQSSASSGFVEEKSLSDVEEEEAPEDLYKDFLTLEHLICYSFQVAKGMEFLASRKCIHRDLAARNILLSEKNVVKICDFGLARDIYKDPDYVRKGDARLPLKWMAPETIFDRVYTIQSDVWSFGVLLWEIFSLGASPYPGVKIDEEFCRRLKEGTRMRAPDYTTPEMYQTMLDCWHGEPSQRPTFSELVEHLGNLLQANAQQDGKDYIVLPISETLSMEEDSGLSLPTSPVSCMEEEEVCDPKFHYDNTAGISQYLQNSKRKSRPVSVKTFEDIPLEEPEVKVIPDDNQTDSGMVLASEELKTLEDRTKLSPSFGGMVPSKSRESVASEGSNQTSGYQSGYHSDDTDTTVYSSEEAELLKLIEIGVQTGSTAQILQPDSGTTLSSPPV

Compound | log2FC [1] | log2FC [2] | log2FC [3] | fold change (FC) [4] | inhibition [5] | log2FC [6] | log2FC [7] | fold change (FC) [8] | log2FC [9] | log2FC [11] | log2FC [12] | log2FC [13] | log2FC [14] | Activity [15] | log2FC [16] | log2FC [17] | log2FC [18] | log2FC [19] | log2FC [20] | TGI [26] | also measured
COc1ccc(Cn2nc(-c3ccccc3)c3cc(Nc4ccc(N5CCN(C)CC5)cc4)nc(N4CCN(C)CC4)c32)cc1 | -0.6872 | 0.1142 | -0.8594 | -0.2068 | Active | -0.0118 | -0.1804 | 0.5101 | -0.7404 | -0.2702 | -0.3223 | -0.7666 | -0.6736 | Active | -0.1003 | 0.5814 | 0.0259 | -0.2671 | -0.8206 | Active | fold change (FC) [10]: -0.1033; log2FC [21]: -0.536; log2FC [22]: -0.5177; log2FC [23]: -0.6147; log2FC [24]: -0.9349; log2FC [25]: -0.9562; log2FC [27]: -0.6156
COc1ccc(Cn2nc(-c3ccccc3)c3cc(Nc4ccc(N5CCN(C)CC5)cc4)nc(N4CCNCC4)c32)cc1 |  |  |  |  | Active |  |  |  |  |  |  |  |  |  |  | -0.646 |  |  | -0.516 | Active | log2FC [28]: 0.4902; log2FC [29]: 0.6358; log2FC [30]: 0.3681; log2FC [10]: -0.0345; log2FC [31]: -0.0154; log2FC [32]: -0.652
COc1ccc(Cn2nc(-c3ccccc3)c3cc(Cl)nc(N4CCNCC4)c32)cc1 | -0.5682 | -0.1037 | -0.6261 | 0.0022 | Active | -0.1577 | -0.1057 | 0.5218 | -0.5884 | -0.1207 | 0.1395 | -0.732 | -0.5316 | Active | -0.1297 |  | 0.263 | -0.1374 |  | Active | log2FC [28]: 0.141; fold change (FC) [29]: 0.5853; log2FC [30]: 0.5758; log2FC [31]: -0.0237; log2FC [32]: -0.6932; log2FC [21]: -0.5056; log2FC [22]: -0.5735; log2FC [23]: -0.5592; log2FC [24]: -0.5278; log2FC [25]: -0.6535; log2FC [27]: -0.6107
